The nature of data set [1]: Inhibition of polyamine transporter expressed in CHO cells. It is filed as cell-based.
The nature of data set [2]: Cytotoxicity against Sprague-Dawley rat alveolar macrophages assessed as cell viability at 2 mM after 3 hrs by trypan blue exclusion assay. To be noted: for Activity: macrophage, 3 h, 2000 µM. It is filed as cell-based, Macrophage. An outline of the steps:
(§1)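 Alveolar macrophages from normal rats (10⁶ per well) were kept in serum-free DMEM with compound for 3 h. They were then stained with 0.4% trypan blue, and unstained viable cells were counted.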

Data set [3] can be described thus: Cytotoxicity against Sprague-Dawley rat alveolar macrophages assessed as cell viability at 0.4 mM after 3 hrs by trypan blue exclusion assay. It is filed as cell-based, Macrophage. To be noted: read-out: Activity. An outline of the steps: as §1
The subject of a further data set is CHO-MG. Briefly: Inhibition of polyamine uptake in CHO-MG cells. It is filed as functional, cell-based. The conditions noted are these: Cricetulus griseus.
The test system of data set [4] is Pneumocystis carinii. Briefly: Antimicrobial activity against Pneumocystis carinii infected in Sprague-Dawley rat assessed as reduction of number of apoptotic alveolar macrophages at 0.5 mg/kg, intranasally every 2 days 28 days after infection for 21 days. It is filed as functional. An outline of the steps: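 Lung sections came from infected, dexamethasone-treated rats given 50 μl of 1 mM intranasally every 2 days for 21 days from day 28. Sections were digested with proteinase K (20 μg/ml, room temperature, 10 min), then TdT/fluorescein-12-dUTP labelled (37°C, 1 h) and DAPI-mounted. Apoptotic macrophage percentage was taken as TUNEL+/DAPI+ cells over 10 random 100× fields per slide.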

The test system of data set [5] is Pneumocystis carinii. The experiment in a line: Antimicrobial activity against Pneumocystis carinii infected in Sprague-Dawley rat assessed as reduction of inflammatory cell infiltration at 0.5 mg/kg, intranasally every 2 days 28 days after infection for 21 days. It is filed as functional, organism-based. More on the design: dose 0.5 mg/kg. An outline of the steps: (§2)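 Female Sprague-Dawley rats (~120 g) were immunosuppressed with dexamethasone at 1.8 mg/liter in drinking water. After 1 week they received a transtracheal inoculum of 7.5 × 10⁶ trophic forms, plus penicillin i.m. weekly. From infection day 28, they were given 50 μl of a 1 mM solution intranasally every 2 days. After 21 days, lungs were fixed in 4% paraformaldehyde, and paraffin sections were H&E-stained and examined by light microscopy. Inflammation was graded 0–5.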

The subject of data set [6] is Pneumocystis carinii. The experiment in a line: Antimicrobial activity against Pneumocystis carinii infected in Sprague-Dawley rat assessed as reduction of organism burden in lungs at 0.5 mg/kg, intranasally every 2 days 28 days after infection for 21 days. It is filed as functional, organism-based. More on the design: dose 0.5 mg/kg. A digest of the protocol: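 The dexamethasone-immunosuppressed, P. carinii-infected female Sprague-Dawley rats were dosed intranasally with 50 μl of a 1 mM solution every 2 days from infection day 28, for 21 days. Cysts were counted in paraffin lung sections stained with modified Grocott's methenamine silver, and burden was graded on a 0–4 scale.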

The test system of data set [7] is Pneumocystis carinii. Briefly: Antimicrobial activity against Pneumocystis carinii infected in Sprague-Dawley rat assessed as effect on foamy exudates in alveoli at 0.5 mg/kg, intranasally every 2 days 28 days after infection for 21 days. It is filed as functional, organism-based. Also noted: dose 0.5 mg/kg. An outline of the steps: as §2
A short description of data set [8]: Ratio of IC50 for polyamine uptake in CHO-MG cells to IC50 for polyamine transporter expressed in CHO cells.
For data set [9], the system named is Pneumocystis carinii. Briefly: Antimicrobial activity against Pneumocystis carinii infected in Sprague-Dawley rat assessed as increase of host survival time at 0.5 mg/kg, intranasally every 2 days 28 days after infection. It is filed as functional. A digest of the protocol:
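Female Sprague-Dawley rats (~120 g) were immunosuppressed with dexamethasone 1.8 mg/liter in drinking water. One week later they were inoculated transtracheally with 7.5 × 10⁶ trophic forms, with weekly intramuscular penicillin. From infection day 28, rats received 50 μl of a 1 mM solution intranasally every 2 days (7–8 rats/group), alongside untreated infected and uninfected controls. Survival was followed to day 84 and compared by Kaplan-Meier/log-rank.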

Data set [10] deals with Pneumocystis carinii. Briefly: Antimicrobial activity against Pneumocystis carinii infected in Sprague-Dawley rat assessed as effect on alveolar structure at 0.5 mg/kg, intranasally every 2 days 28 days after infection for 21 days. It is filed as functional, organism-based. More on the design: dose 0.5 mg/kg. A digest of the protocol: as §2
Data set [11] has as its system Pneumocystis carinii. The experiment in a line: Antimicrobial activity against Pneumocystis carinii infected in Sprague-Dawley rat assessed as reduction of alveolar septum thickness at 0.5 mg/kg, intranasally every 2 days 28 days after infection for 21 days. Also noted: dose 0.5 mg/kg. It is filed as functional, organism-based. A digest of the protocol: as §2
The test system of data set [12] is Pneumocystis carinii. The experiment in a line: Antimicrobial activity against Pneumocystis carinii infected in Sprague-Dawley rat assessed as reduction of inflammation at 0.5 mg/kg, intranasally every 2 days 28 days after infection for 21 days. It is filed as functional, organism-based. More on the design: dose 0.5 mg/kg. An outline of the steps: as §2
Data set [13] relates to Pneumocystis carinii. Briefly: Antimicrobial activity against Pneumocystis carinii infected in Sprague-Dawley rat assessed as increase of open alveolar space at 0.5 mg/kg, intranasally every 2 days 28 days after infection for 21 days. It is filed as functional, organism-based. More on the design: dose 0.5 mg/kg. An outline of the steps:
as §2

In data set [14] the test system is Pneumocystis carinii. The experiment in a line: Antimicrobial activity against Pneumocystis carinii infected in Sprague-Dawley rat assessed as reduction of foamy exudates in alveoli at 0.5 mg/kg, intranasally every 2 days 28 days after infection for 21 days. It is filed as functional, organism-based. More on the design: dose 0.5 mg/kg. A digest of the protocol: as §2

pIC50: −log10 of the molar value. The source made the active and inactive calls. The calls are words filed in the database; no cut-off is given here.

On to `NCCCCNCCCCNCCCCNCc1c2ccccc2cc2ccccc12`, for which the pIC50 was 4.97 in [1] and 4.48 in the data set with CHO-MG. Besides, the viability at 3 h, 2000 µM in data set [2] (Sprague-Dawley, alveolar macrophages, read-out: Activity) was determined as 42%. Moreover, the viability at 3 h, 400 µM in [3] was 88%.

As to `Cl.NCCCCNCCCCNCc1ccc(CNCCCCNCCCCN)cc1`, the outcome in the data set on Pneumocystis carinii [4], with Pneumocystis carinii [7] and in the data set with Pneumocystis carinii [10] was inactive. Moreover, the results for the pIC50 (in [1]; with CHO-MG) were 7.13 and 4.30, respectively. For the same molecule, the outcome in the data set with Pneumocystis carinii [5] and in the data set on Pneumocystis carinii [6] was Active. The Activity result in [2] is listed as “Non-toxic”. Also, the “Ratio IC50” value in data set [8] is reported as 677. Besides, the Survival in the data set on Pneumocystis carinii [9] amounted to 84 days.

Turning to `Cl.Cl.NCCCCNCc1c2ccccc2cc2ccccc12`, in [1], the pIC50 is 5.11. Further, the viability at 3 h, 400 µM in data set [3] is less than 16%. Besides, in data set [8], the “Ratio IC50” value is recorded as 1.

`NCCCCNCCCCNCc1c2ccccc2cc2ccccc12`: the negative-log IC50 (pIC50) in data set [1] is 6.35. Besides, the viability at 3 h, 400 µM in data set [3] is less than 16%.

For `Cl.NCCCCNCCCCNCc1c2ccccc2c(CNCCCCNCCCCN)c2ccccc12`, the Activity with Pneumocystis carinii [4] is on record as 80%; in data set [2], “Non-toxic”. Further, the result in the data set with Pneumocystis carinii [11], in the data set with Pneumocystis carinii [12], with Pneumocystis carinii [13], in the data set with Pneumocystis carinii [6] and in the data set on Pneumocystis carinii [14] was Active. For the same molecule, the pIC50 in data set [1] is 7.35; in the data set on CHO-MG it was less than 4.00. In data set [8], the “Ratio IC50” value was more than 2222. The Survival in the data set on Pneumocystis carinii [9] worked out at 84 days.

The pIC50 is −log10 of the IC50, conventionally taken in molar units.
